# Measurements taken from ChEMBL document CHEMBL1153546, “Pharmacokinetics of telbivudine in subjects with various degrees of renal impairment” (Antimicrob Agents Chemother, 2007).
# Assays:
# [1] = Plasma clearance in human with normal renal function; assay type: ADME, organism-based
# [2] = AUC (0 to t) in patient with mild renal impairment at 600 mg, po administered as single dose; assay type: ADME, organism-based; conditions: human, plasma
# Summary of the method: (§1)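 Single oral telbivudine dose. Heparinized blood was drawn predose and up to 48 h postdose, with extra paired dialyzer samples for predialysis dosing. Plasma was stored at –20°C and assayed by validated HPLC-MS/MS (LLOQ 10 ng/ml, range 10–5,000 ng/ml). Noncompartmental analysis: AUC0-t by linear trapezoidal rule to last measurable concentration; AUC0-∞ = AUC0-t + Ct/kel.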
# Hepatitis B virus = assay: Antiviral activity against HBV in HBeAg-positive patient with chronic viral infection assessed as log reduction of serum viral DNA copies/ml at 60 mg/day after 4 weeks; assay type: functional
# [3] = Elimination half life in patient with end-stage renal disease at 200 mg, po administered as two single doses within 2 hrs of after completion of dialysis separated by 1 week washout period; assay type: ADME, organism-based; conditions: human, in vivo, read-out: beta t1/2 (converted)
# Summary of the method: (§2)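 Half-lives came from noncompartmental analysis of plasma LC-MS/MS concentrations over 48 h after a single oral dose. Terminal and initial-decline t1/2 were calculated as 0.693/k, with each rate constant derived by stripping and linear regression.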
# HepG2 [4] = assay: Cmax for Telbivudine triphosphate in HepG2 cells after 10 uM Telbivudine treatment; assay type: ADME, cell-based; conditions: human, hepg2, 10 µM; read-out: Cmax_triphosphate
# Homo sapiens [5] = assay: Dialytic clearance in patient with end-stage renal disease at 200 mg, po administered as single dose 2 hrs before dialysis; assay type: ADME, organism-based; conditions: in vivo
# Summary of the method: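 Dose given 2 h before a 3.5–4 h hemodialysis session. Paired pre- and postdialyzer plasma samples were taken at start, mid and end of dialysis. CLHD = [(QA×CA) – (QV×CV)]/CA, where QA and QV are dialyzer inflow and outflow blood rates and CA and CV are the paired concentrations.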
# [6] = AUC (0 to t) in patient with severe renal impairment at 200 mg, po administered as single dose; assay type: ADME, organism-based; conditions: human, plasma; summary of the method: as §1
# [7] = Initial decline half life in patient with mild renal impairment at 600 mg, po administered as single dose; assay type: ADME, organism-based; conditions: human, in vivo, read-out: alphat1/2 (converted); summary of the method: as §2
# [8] = AUC (0 to t) in patient with moderate renal impairment at 400 mg, po administered as single dose; assay type: ADME, organism-based; conditions: human, plasma; summary of the method: as §1
# [9] = Renal clearance in patient with mild renal impairment at 600 mg, po administered as single dose; assay type: ADME, organism-based, Kidney; conditions: human, in vivo, read-out: CL_renal (converted)
# Summary of the method: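 Renal clearance = Au0-t/AUC0-t, where Au0-t is the cumulative unchanged drug in urine collected over 0–48 h. Plasma and urine were assayed by validated HPLC-MS/MS after a single oral dose.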
# Homo sapiens [10] = assay: AUC (0 to infinity) in human with normal renal function at 600 mg, po administered as single dose; assay type: ADME, organism-based, Plasma; parameters: dose 600 mg, route oral, time infinity; conditions: in vivo; summary of the method: as §1
# [11] = Elimination half life in human with normal renal function at 600 mg, po administered as single dose; assay type: ADME, organism-based; conditions: in vivo, read-out: beta t1/2 (converted); summary of the method: as §2
# [12] = Plasma clearance in patient with severe renal impairment at 200 mg, po administered as single dose; assay type: ADME, organism-based; conditions: human
# Summary of the method: (§3)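 Apparent total oral plasma clearance (CL/F) = dose/AUC0-∞. AUC was obtained noncompartmentally from plasma LC-MS/MS concentrations sampled up to 48 h after a single oral dose.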
# [13] = Elimination half life in patient with moderate renal impairment at 400 mg, po administered as single dose; assay type: ADME, organism-based; conditions: human, in vivo, read-out: beta t1/2 (converted); summary of the method: as §2
# [14] = Tmax in patient with end-stage renal disease at 200 mg, po administered as two single doses within 2 hrs of after completion of dialysis separated by 1 week washout period; assay type: ADME, organism-based; conditions: human, in vivo
# Summary of the method: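 Single oral dose. Plasma was frozen at –20°C. Assay by validated HPLC-MS/MS (LLOQ 10 ng/ml, calibration 10–5,000 ng/ml, m/z 243.0→127.1). Tmax was read directly from the concentration-time data, with noncompartmental analysis.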
# HepG2 [15] = assay: Metabolic stability in human HepG2 cells assessed as Telbivudine triphosphate half life; assay type: ADME, cell-based
# [16] = Cmax in patient with end-stage renal disease at 200 mg, po administered as two single doses 2 hrs before dialysis separated by 1 week washout period; assay type: ADME, organism-based; parameters: dose 200 mg, route oral; conditions: human, in vivo
# Summary of the method: (§4)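 Plasma telbivudine after one oral dose, sampled predose through 48 h and quantified by validated LC-MS/MS (LLOQ 10 ng/ml, transition 243.0→127.1 m/z). Cmax was read directly from the observed concentration-time data.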
# [17] = AUC (0 to infinity) in patient with mild renal impairment at 600 mg, po administered as single dose; assay type: ADME, organism-based; parameters: dose 600 mg, route oral, time infinity; conditions: human, plasma; summary of the method: as §1
# Homo sapiens [18] = assay: Plasma clearance in human with normal renal function at 600 mg, po administered as single dose; assay type: ADME, organism-based; conditions: in vivo; summary of the method: as §3
# [19] = AUC (0 to t) in patient with end-stage renal disease at 200 mg, po disease as two single doses 2 hrs before dialysis separated by 1 week washout period; assay type: ADME, organism-based; conditions: human, plasma; summary of the method: as §1
# [20] = Renal clearance in patient with severe renal impairment at 200 mg, po administered as single dose; assay type: ADME, organism-based, Kidney; conditions: human, in vivo, read-out: CL_renal (converted)
# Summary of the method: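 Single oral dose. Urine was collected at –2–0 h and over 0–4, 4–8, 8–12, 12–24 and 24–48 h; plasma was sampled over 48 h. Both matrices were assayed by HPLC-MS/MS (urine LLOQ 30 ng/ml, plasma LLOQ 10 ng/ml). Renal clearance = cumulative urinary unchanged drug (Au0-t) / AUC0-t, with AUC by the linear trapezoidal rule.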
# [21] = Initial decline half life in human with normal renal function at 600 mg, po administered as single dose; assay type: ADME, organism-based; conditions: in vivo, read-out: alphat1/2 (converted); summary of the method: as §2
# [22] = Mean cumulative urine excretion level in human with normal renal function at 600 mg, po administered as single dose; assay type: ADME, organism-based; conditions: read-out: Activity
# Summary of the method: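 Urine collected at –2 to 0 h predose and at 0–4, 4–8, 8–12, 12–24 and 24–48 h after a single oral dose. Unchanged telbivudine measured by validated HPLC-MS/MS (LLOQ 30 ng/ml, calibration 30–5,000 ng/ml), and amounts were summed cumulatively.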
# [23] = AUC (0 to infinity) in patient with severe renal impairment at 200 mg, po administered as single dose; assay type: ADME, organism-based; parameters: dose 200 mg, route oral, time infinity; conditions: human, plasma; summary of the method: as §1
# [24] = Plasma clearance in patient with moderate renal impairment at 400 mg, po administered as single dose; assay type: ADME, organism-based; conditions: human; summary of the method: as §3
# [25] = Initial decline half life in patient with moderate renal impairment at 400 mg, po administered as single dose; assay type: ADME, organism-based; conditions: human, in vivo, read-out: alphat1/2 (converted); summary of the method: as §2
# [26] = Cmax in patient with end-stage renal disease at 200 mg, po administered as two single doses within 2 hrs of after completion of dialysis separated by 1 week washout period; assay type: ADME, organism-based; parameters: dose 200 mg, route oral; conditions: human, in vivo; summary of the method: as §4
# [27] = Initial decline half life in patient with severe renal impairment at 200 mg, po administered as single dose; assay type: ADME, organism-based; conditions: human, in vivo, read-out: alphat1/2 (converted); summary of the method: as §2
structure (smiles),measurement,setting,value
Cc1cn([C@@H]2C[C@@H](O)[C@H](CO)O2)c(=O)[nH]c1=O [TELBIVUDINE],clearance,[1],200 mL/min
same,AUC(0-t),[2],29200 ng·h/mL
same,Activity,Hepatitis B virus,3.6 mL⁻¹
same,half-life,[3],37.9 h
same,Cmax,HepG2 [4],30 µM
same,CL,Homo sapiens [5],13.3 L/h
same,AUC(0-t),[6],25300 ng·h/mL
same,half-life,[7],3.42 h
same,AUC(0-t),[8],30100 ng·h/mL
same,CL renal,[9],83.3 mL/min
same,AUC,Homo sapiens [10],28500 ng·h/mL
same,half-life,[11],20.5 h
same,CL/F,[12],118 mL/min
same,half-life,[13],31.2 h
same,Tmax,[14],3.5 h
same,t1/2,HepG2 [15],15 h
same,Cmax,[16],1200 ng/mL
same,AUC(0-inf),[17],32500 ng·h/mL
same,CL,Homo sapiens [18],7.6 L/h
same,AUC(0-t),[19],26500 ng·h/mL
same,CL renal,[20],11.7 mL/min
same,half-life,[21],2.32 h
same,dose excreted,[22],31.5%
same,AUC(0-inf),[23],32500 ng·h/mL
same,CL/F,[24],227 mL/min
same,half-life,[25],3.82 h
same,Cmax,[26],2100 ng/mL
same,half-life,[27],4.5 h
